From ChEMBL document CHEMBL1828512, “Potent, metabolically stable benzopyrimido-pyrrolo-oxazine-dione (BPO) CFTR inhibitors for polycystic kidney disease” (J Med Chem, 2011)
≈ marks a conversion by molar mass, not a printed value.

Experiments:
[1] = Metabolic stability of the compound in rat liver microsomes assessed as disappearance of compound after 30 mins by LC/MS analysis in presence of NADPH; format: ADME, Microsome; settings: read-out: Drug metabolism
Summary of the method: (§1)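 Compound at 5 µM was incubated with rat liver microsomes (1 mg protein/mL) in 100 mM potassium phosphate at 37 °C, with 0 or 1 mM NADPH. Samples were chilled, extracted with ethyl acetate, dried and taken up in mobile phase. Analysis was reverse-phase C18 LC/MS on a 5–95% acetonitrile gradient with negative ion detection.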

[2] = Solubility of the compound in albumin free saline; format: physicochemical; settings: buffer
[3] = system: Liver microsomes; assay: Metabolic stability of the compound in rat liver microsomes assessed as disappearance of compound after 30 mins by LC/MS analysis in absence of NADPH; format: ADME, Microsome; settings: 0.5 h; summary of the method: as §1
[4] = molecular target: Cystic fibrosis transmembrane conductance regulator (Homo sapiens, UniProt P13569); assay: Inhibition of human wild-type CFTR expressed in FRT cells coexpressing YFP-H148Q assessed as inhibition of cAMP agonist-induced iodide influx after 45 mins by fluorescence plate-reader analysis; format: functional, cell-based
Chain of Cystic fibrosis transmembrane conductance regulator (P13569 whole entry): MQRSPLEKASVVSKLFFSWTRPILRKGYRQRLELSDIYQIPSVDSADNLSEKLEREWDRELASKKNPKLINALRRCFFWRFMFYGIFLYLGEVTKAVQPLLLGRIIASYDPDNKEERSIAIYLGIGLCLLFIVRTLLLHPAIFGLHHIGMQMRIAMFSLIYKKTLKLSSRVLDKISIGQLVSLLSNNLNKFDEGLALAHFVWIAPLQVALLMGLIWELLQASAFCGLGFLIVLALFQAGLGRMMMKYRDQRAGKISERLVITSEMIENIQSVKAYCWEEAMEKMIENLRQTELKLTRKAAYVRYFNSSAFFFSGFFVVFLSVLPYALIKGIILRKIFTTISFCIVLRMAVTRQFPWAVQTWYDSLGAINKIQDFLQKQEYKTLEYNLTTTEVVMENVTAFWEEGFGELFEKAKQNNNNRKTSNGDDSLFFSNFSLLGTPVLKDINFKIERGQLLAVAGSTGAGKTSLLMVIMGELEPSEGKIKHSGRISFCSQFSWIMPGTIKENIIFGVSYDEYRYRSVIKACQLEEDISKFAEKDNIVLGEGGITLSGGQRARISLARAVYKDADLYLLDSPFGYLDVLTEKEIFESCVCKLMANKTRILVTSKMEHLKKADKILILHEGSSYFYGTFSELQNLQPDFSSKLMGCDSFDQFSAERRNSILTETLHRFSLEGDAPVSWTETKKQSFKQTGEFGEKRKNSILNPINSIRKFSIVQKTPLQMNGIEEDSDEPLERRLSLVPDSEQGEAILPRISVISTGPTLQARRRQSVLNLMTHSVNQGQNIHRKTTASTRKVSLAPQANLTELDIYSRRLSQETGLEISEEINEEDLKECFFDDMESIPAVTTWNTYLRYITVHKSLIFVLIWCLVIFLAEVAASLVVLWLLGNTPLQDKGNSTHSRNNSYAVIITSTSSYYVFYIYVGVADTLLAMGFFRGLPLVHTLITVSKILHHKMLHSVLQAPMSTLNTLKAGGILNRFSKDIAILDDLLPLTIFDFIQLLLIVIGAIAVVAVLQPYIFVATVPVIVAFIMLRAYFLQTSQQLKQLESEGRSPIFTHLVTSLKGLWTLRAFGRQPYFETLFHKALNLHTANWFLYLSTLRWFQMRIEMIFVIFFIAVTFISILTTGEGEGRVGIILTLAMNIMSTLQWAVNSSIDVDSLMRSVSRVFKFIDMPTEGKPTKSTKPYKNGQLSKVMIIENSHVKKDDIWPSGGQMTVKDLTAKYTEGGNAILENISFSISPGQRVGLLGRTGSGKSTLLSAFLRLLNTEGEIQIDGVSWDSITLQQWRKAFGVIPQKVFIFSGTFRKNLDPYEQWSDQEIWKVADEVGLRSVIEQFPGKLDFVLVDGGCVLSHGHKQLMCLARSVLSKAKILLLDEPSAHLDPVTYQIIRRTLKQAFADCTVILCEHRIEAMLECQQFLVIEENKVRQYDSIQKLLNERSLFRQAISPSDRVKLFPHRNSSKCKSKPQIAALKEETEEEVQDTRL

[5] = Solubility of the compound in aqueous phosphate buffer at pH 7.4; format: physicochemical
Summary of the method: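 Solubility was measured in aqueous phosphate buffer at pH 7.4.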

[6] = system: Kidney; assay: Inhibition of 8-Br-cAMP-induced renal cystogenesis in mouse embryonic kidney organ culture model after 5 days by inverted microscopic analysis; format: functional, tissue-based; settings: 120 h

| IC50 [4] | Compound | also measured |
| --- | --- | --- |
|  | Cc1ccc(C2Nc3ccccc3-n3c(-c4ccccc4)c4c(=O)n(C)c(=O)n(C)c4c32)o1 (configuration not stated) | metabolised at 0.5 h [1]: 60%; solubility [2]: < 2 µM; Stability [3]: Stable |
| Not Active | Cc1ccc(C2c3c4c(c(-c5ccccc5)n3-c3ccccc3N2S(C)(=O)=O)c(=O)n(C)c(=O)n4C)o1 (configuration not stated) |  |
| Not Active | Cc1ccc(C2c3c4c(c(-c5ccccc5)n3-c3ccccc3N2C(=O)CCl)c(=O)n(C)c(=O)n4C)o1 (configuration not stated) |  |
| Not Active | CC(=O)N1c2ccccc2-n2c(-c3ccccc3)c3c(=O)n(C)c(=O)n(C)c3c2C1c1ccc(C)o1 (configuration not stated) |  |
| Not Active | Cn1c(=O)c2c(-c3ccccc3)n3c(c2n(C)c1=O)C(c1ccc(-c2ccccc2)o1)Nc1ccccc1-3 (configuration not stated) |  |
| Not Active | Cn1c(=O)c2c(-c3ccccc3)n3c(c2n(C)c1=O)C(c1ccc(CO)o1)Nc1ccccc1-3 (configuration not stated) |  |
| Not Active | Cn1c(=O)c2c(-c3ccccc3)n3c(c2n(C)c1=O)C(c1cc2ccccc2o1)Nc1ccccc1-3 (configuration not stated) |  |
|  | Cn1c(=O)c2c(-c3ccccc3)n3c(c2n(C)c1=O)C(c1ccc(Br)o1)Oc1ccc(C(=O)O)cc1-3 (configuration not stated) | metabolised at 0.5 h [1]: < 5%; solubility [5]: 17 µM (≈ 9.32 µg/mL); IC50 [6]: 0.1 µM |
